Data published in ChEMBL document CHEMBL2385051, “Facile synthesis of new imidazo[1,2-a]pyridines carrying 1,2,3-triazoles via click chemistry and their antiepileptic studies” (Bioorg Med Chem Lett, 2013).
Calls of active or inactive are those of the source. The rule behind the calls is not given here.

Columns and labels:
Mus musculus [1] = assay: Neurotoxicity in NMRI mouse assessed as minimal motor impairment at 20 to 100 mg/kg, ip after 4 hrs by rotarod test; type: toxicity, organism-based; design: dose 20-100 mg/kg, route intraperitoneal; conditions: in vivo
Outline: (§1)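 Rotarod motor-impairment test in mice given 20, 40 and 100 mg/kg doses, read 0.5 and 4 h after administration. The value recorded is the minimal dose producing toxicity in more than 50% of mice.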

Mus musculus [2] = assay: Anticonvulsant activity in NMRI mouse assessed as protection against subcutaneous pentylene tetrazole-induced seizure at 20 to 100 mg/kg, ip after 4 hrs; type: functional, organism-based
Outline: (§2)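 Mice received 20, 40 and 100 mg/kg test doses. Seizures were induced by electrical shock (MES) or PTZ injection (scPTZ) at 0.5 and 4 h after dosing. The value recorded is the minimal dose protecting more than 50% of mice against seizure.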

Mus musculus [3] = assay: Anticonvulsant activity in NMRI mouse assessed as protection against maximal electroshock-induced seizures at 20 to 100 mg/kg, ip after 4 hrs; type: functional, organism-based; outline: as §2
Mus musculus [4] = assay: Neurotoxicity in NMRI mouse assessed as minimal motor impairment at 20 to 100 mg/kg, ip after 0.5 hrs by rotarod test; type: toxicity, organism-based; design: dose 20-100 mg/kg, route intraperitoneal; conditions: in vivo; outline: as §1
Mus musculus [5] = assay: Anticonvulsant activity in NMRI mouse assessed as protection against maximal electroshock-induced seizures at 20 to 100 mg/kg, ip after 0.5 hrs; type: functional, organism-based; outline: as §2
Mus musculus [6] = assay: Anticonvulsant activity in NMRI mouse assessed as protection against subcutaneous pentylene tetrazole-induced seizure at 20 to 100 mg/kg, ip after 0.5 hrs; type: functional, organism-based; outline: as §2
Mus musculus [7] = assay: Anticonvulsant activity in ip dosed NMRI mouse assessed as dose required to cause protection against subcutaneous pentylene tetrazole-induced seizure after 4 hrs; type: functional; conditions: read-out: MED; outline: as §2
[8] = Neurotoxicity in ip dosed NMRI mouse assessed as dose required to cause minimal motor impairment after 4 hrs by rotarod test; type: toxicity, organism-based; conditions: in vivo, read-out: MTC50; outline: as §1
Mus musculus [9] = assay: Anticonvulsant activity in ip dosed NMRI mouse assessed as dose required to cause protection against maximal electroshock-induced seizures after 4 hrs; type: functional; conditions: read-out: MED; outline: as §2
Mus musculus [10] = assay: Anticonvulsant activity in ip dosed NMRI mouse assessed as dose required to cause protection against subcutaneous pentylene tetrazole-induced seizure after 0.5 hrs; type: functional; conditions: read-out: MED; outline: as §2
Mus musculus [11] = assay: Anticonvulsant activity in ip dosed NMRI mouse assessed as dose required to cause protection against maximal electroshock-induced seizures after 0.5 hrs; type: functional; conditions: read-out: MED; outline: as §2

| Structure (SMILES) | Activity (Mus musculus [1]) | Activity (Mus musculus [2]) | Activity (Mus musculus [3]) | Activity (Mus musculus [4]) | Activity (Mus musculus [5]) | Activity (Mus musculus [6]) | minimal effective dose (Mus musculus [7]) [mg/kg] | TD50 at 4 h [8] [mg/kg] | minimal effective dose (Mus musculus [9]) [mg/kg] | minimal effective dose (Mus musculus [10]) [mg/kg] | minimal effective dose (Mus musculus [11]) [mg/kg] |
| --- | --- | --- | --- | --- | --- | --- | --- | --- | --- | --- | --- |
| Cc1cccn2c(/C=N/OCc3cn(Cc4ccc([N+](=O)[O-])cc4)nn3)c(-c3ccccc3)nc12 | Non-toxic | inactive | inactive | Non-toxic | inactive | inactive | – | – | – | – | – |
| C#CCO/N=C/c1c(-c2ccc(F)cc2)nc2c(C)cccn12 | Non-toxic | – | inactive | Non-toxic | inactive | inactive | 100 | – | – | – | – |
| Cc1ccc(Cn2cc(CO/N=C/c3c(-c4ccc(F)cc4)nc4c(C)cccn34)nn2)cc1 | Non-toxic | – | inactive | Non-toxic | inactive | inactive | 40 | – | – | – | – |
| Cc1ccc(-c2nc3c(C)cccn3c2/C=N/OCc2cn(Cc3ccc(C#N)cc3)nn2)cc1 | – | – | inactive | Non-toxic | inactive | inactive | 100 | 100 | – | – | – |
| Cc1ccc(Cn2cc(CO/N=C/c3c(-c4ccccc4)nc4ccc(Br)cn34)nn2)cc1 | Non-toxic | inactive | inactive | Non-toxic | inactive | inactive | – | – | – | – | – |
| Cc1ccc(-c2nc3c(C)cccn3c2/C=N/O)cc1 | Non-toxic | – | – | Non-toxic | inactive | – | 40 | – | 40 | 20 | – |
| O/N=C/c1c(-c2ccc(F)cc2)nc2ccc(Br)cn12 | Non-toxic | – | inactive | Non-toxic | inactive | – | 40 | – | – | 40 | – |
| Cc1ccc(-c2nc3ccc(Br)cn3c2/C=N/O)cc1 | Non-toxic | – | – | Non-toxic | inactive | – | 20 | – | 100 | 20 | – |
| Cc1ccc(Cn2cc(CO/N=C/c3c(-c4ccc(F)cc4)nc4ccc(Br)cn34)nn2)cc1 | Non-toxic | – | inactive | Non-toxic | inactive | inactive | 100 | – | – | – | – |
| O=C1NC(=O)C(c2ccccc2)(c2ccccc2)N1 [PHENYTOIN] | – | – | – | – | – | – | – | – | 20 | – | 20 |
| N#Cc1ccc(Cn2cc(CO/N=C/c3c(-c4ccccc4)nc4ccc(Br)cn34)nn2)cc1 | Non-toxic | – | – | Non-toxic | inactive | – | 20 | – | 100 | 20 | – |
| Cc1ccc(Cn2cc(CO/N=C/c3c(-c4ccc(C)cc4)nc4c(C)cccn34)nn2)cc1 | Non-toxic | inactive | inactive | Non-toxic | inactive | inactive | – | – | – | – | – |
| O/N=C/c1c(-c2ccccc2)nc2ccc(Br)cn12 | Non-toxic | inactive | inactive | Non-toxic | inactive | inactive | – | – | – | – | – |
| COc1ccc(Cn2cc(CO/N=C/c3c(-c4ccc(F)cc4)nc4ccc(Br)cn34)nn2)cc1 | Non-toxic | inactive | inactive | Non-toxic | inactive | inactive | – | – | – | – | – |
| O=[N+]([O-])c1ccc(Cn2cc(CO/N=C/c3c(-c4ccccc4)nc4ccc(Br)cn34)nn2)cc1 | Non-toxic | – | – | Non-toxic | inactive | – | 40 | – | 40 | 20 | – |
| N#Cc1ccc(Cn2cc(CO/N=C/c3c(-c4ccc(F)cc4)nc4ccc(Br)cn34)nn2)cc1 | – | – | – | Non-toxic | inactive | inactive | 100 | 100 | 100 | – | – |
